The values below come from publication PMC3565245 (Current Chemical Genomics, 2012).

The target of series [1] is T1, Giardia lamblia carbamate kinase (glCK) (Giardia intestinalis, UniProt A8BB85).
T1 sequence (A8BB85 1-316): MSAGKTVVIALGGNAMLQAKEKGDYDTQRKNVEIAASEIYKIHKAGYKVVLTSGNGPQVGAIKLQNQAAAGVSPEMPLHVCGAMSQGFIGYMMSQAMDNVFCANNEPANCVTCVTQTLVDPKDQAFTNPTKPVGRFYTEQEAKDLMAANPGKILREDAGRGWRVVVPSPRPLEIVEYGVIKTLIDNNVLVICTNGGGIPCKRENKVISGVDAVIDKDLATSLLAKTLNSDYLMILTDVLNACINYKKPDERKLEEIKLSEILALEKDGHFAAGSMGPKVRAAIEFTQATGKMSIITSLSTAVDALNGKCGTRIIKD
Nature of the series: Luminescence-based carbamate kinase assay in 1536-well format. In kind it is biochemical. The following applies: for Efficacy (% Inhibition): maximal response of the fitted curve, luminescence assay. In a few lines:
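Reaction was started with ADP/carbamoyl phosphate (final 150 µM) plus ATPLite and run 20 min at room temperature before the luminescence read. Data were normalized to DMSO and no-enzyme wells, pattern-corrected, and Hill-fitted for IC50 and efficacy.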

In series [2] the target is T2, glCK (Giardia intestinalis, UniProt A8BB85).
T2 sequence (A8BB85 1-316): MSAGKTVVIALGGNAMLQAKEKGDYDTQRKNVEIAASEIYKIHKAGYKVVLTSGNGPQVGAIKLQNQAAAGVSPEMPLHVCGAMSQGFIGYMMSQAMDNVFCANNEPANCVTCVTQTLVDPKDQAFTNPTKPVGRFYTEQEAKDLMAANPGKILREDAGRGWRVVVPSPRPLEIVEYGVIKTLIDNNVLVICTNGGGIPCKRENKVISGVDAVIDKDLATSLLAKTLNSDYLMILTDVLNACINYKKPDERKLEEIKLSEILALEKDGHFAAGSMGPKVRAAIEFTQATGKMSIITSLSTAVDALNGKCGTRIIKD
Put plainly: Absorbance-based carbamate kinase assay. Type of series: biochemical, Giardia lamblia. A digest of the protocol: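 Coupled absorbance assay at room temperature. glCK in 20 mM Tris-HCl pH 7.5 was preincubated 15 min with test compound (final 0.002, 0.02, 0.2, 1, 2, 20, 200 μM; enzyme final 5 nM). It was then added to substrate mix (ADP, carbamoyl phosphate, final 40 µM; 30 mM MgCl2, glucose, NADP, hexokinase, G6P dehydrogenase). NADPH was followed at 340 nm, and IC50 was derived from initial velocities.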

Series [3] relates to Giardia infection. The following applies: cited from earlier work.
In series [4] the test system is Giardia. Conditions: maximum screening concentration of 38.3 µM; cited from earlier work.
Series [5] deals with giardiasis. The following applies: giardiasis standard of care; cited from earlier work.
Substrate in series [6]: Nc1ncnc2c1ncn2[C@@H]1O[C@H](COP(=O)(O)OP(=O)(O)O)[C@@H](O)[C@H]1O
Put plainly: Steady-state kinetics of glCK, luminescence assay in 384-well format. Conditions: other: room temperature, substrate of glCK; pH 8.0. In kind it is biochemical, Giardia lamblia.

The mark [7] stands for this setting: IC50 Luminescence Assay, Table 3, secondary assay comparison.

Counter-ions that a name gives are not always drawn. Like-named read-outs stand apart in the source and are kept apart here. Where only a bound is given, the exact number is not on record here.

Take `Oc1cc2c(cc1O)[C@H]1c3ccccc3CN[C@@H]1CC2` (racemic) [Dihydrexidine hydrochloride]: in series [1], the “Efficacy (% Inhibition)” value is 82.9%.
By IC50 is commonly meant the point on the concentration scale where inhibition reaches its midpoint. In the case of `O=C(O)Cc1ccc(O)c(O)c1` [3,4-Dihydroxyphenylacetic acid], the values for the IC50 in series [2] and in series [1] (setting [7]) were 11700 nM and 6510 nM, respectively. In addition, the “Efficacy (% Inhibition)” value in series [1] was determined as 80.2%.
In the same order, the values of `CC(C)(C)C(=O)OCOP(=O)(COCCn1cnc2c(N)ncnc21)OCOC(=O)C(C)(C)C` [Adefovir dipivoxil] are greater than 200000 nM, 16300 nM and 83.6%.
In the same order, the values of `CN1CCc2cccc3c2[C@H]1Cc1ccc(O)c(O)c1-3` [Apomorphine hydrochloride hemihydrate] are greater than 200000 nM, 3260 nM and 89.4%.
`OC[C@H]1O[C@H]([S-])[C@H](O)[C@@H](O)[C@@H]1O.[Au+]` [Aurothioglucose]: the “Efficacy (% Inhibition)” value in series [1] turned out to be 81.2%.
As to `CCOC(=S)SSC(=S)OCC` [Bis(ethylxanthogen)], the “Efficacy (% Inhibition)” value in series [1] is given as 82.3%.
As for `O=C1C2CC=CCC2C(=O)N1SC(Cl)(Cl)Cl` (stereo not drawn) [Captan], the 50% inhibitory concentration (IC50) amounted to 470 nM in series [2] and 2590 nM in series [1] (setting [7]). In addition, the “Efficacy (% Inhibition)” value in series [1] stood at 88.6%.
In the same order, the values of `C[C@@](Cc1ccc(O)c(O)c1)(NN)C(=O)O` [Carbidopa] are greater than 200000 nM, 5800 nM and 79.4%.
With `N.N.[Cl][Pt][Cl]` [Cisplatin], the “Efficacy (% Inhibition)” value in series [1] was 88.2%.
In the case of `CCN(CC)C(=S)SSC(=S)N(CC)CC` [Disulfiram], the “anti-giardial activities in a mouse model” value in series [3] was “anti-giardial activities”. For the same molecule, the “activity in Giardia killing screen (>30% reduction in ATP content)” value (“activity … (>30% reduction in ATP content)” below) in series [4] was “active”. Moreover, the figures for the 50% inhibitory concentration (IC50) in series [2] and in series [1] (setting [7]) were 1390 nM and 580 nM, respectively. The “Efficacy (% Inhibition)” value in series [1] was 90.5%.
In the case of `CCN(CC)C(=S)S` [Ditiocarb], the “activity … (>30% reduction in ATP content)” value in series [4] is recorded as “active”. Further, the “Efficacy (% Inhibition)” value in series [1] was 77.7%.
Regarding `Oc1ccc(C2CNCCc3c2cc(O)c(O)c3Cl)cc1` (stereo not drawn) [Fenoldopam], in series [1], the “Efficacy (% Inhibition)” value is given as 84.5%.
In the case of `O=C(O)c1cc(O)c(O)c(O)c1` [Gallic acid], the figures for the IC50 in series [2] and in series [1] (setting [7]) were 11400 nM and 650 nM, respectively. In addition, the “Efficacy (% Inhibition)” value in series [1] is on record as 89.2%.
Regarding `O=C([O-])c1ccccc1-c1c2cc(Br)c(=O)cc-2oc2[c]([Hg+])c([O-])c(Br)cc12.[Na+].[Na+].[OH-]` [Mercurochrome], the IC50 in series [2] (read-out: IC50 Absorbance Assay, 5 nM glCK, inhibitor up to 200 μM) was found to be 220 nM; in series [1] (read-out: IC50 Luminescence Assay, Table 3, secondary assay comparison), 2060 nM. Besides, the “Efficacy (% Inhibition)” value in series [1] was 93.8%.
On to `Oc1cccc(O)c1O` [Pyrogallol], for which the IC50 in series [2] was found to be 2700 nM; in series [1] (setting [7]), 16300 nM. In series [1], the “Efficacy (% Inhibition)” value is on record as 77.4%.
In the same order, the values of `O=C(O)[C@@H](S)[C@@H](S)C(=O)O` [Succimer] are 540 nM, 650 nM and 85.5%.
For the molecule `CN(C)C(=S)SSC(=S)N(C)C` [Thiram], the “anti-giardial activities in a mouse model” value in series [3] is given as “anti-giardial activities”. Moreover, the “activity … (>30% reduction in ATP content)” value in series [4] is “active”. In addition, the half-inhibitory concentration (IC50) is 640 nM in series [2]; 4100 nM in series [1] (IC50, values of the running text, chelator class); 4110 nM in series [1] (setting [7]). Besides, the “Efficacy (% Inhibition)” value in series [1] came out at 92.3%.
For `Cc1ncc([N+](=O)[O-])n1CCO` [metronidazole], in series [5], the “single course cure rates” value is 80–95%.
Take `CCS(=O)(=O)CCn1c([N+](=O)[O-])cnc1C` [tinidazole]: in series [5], the “single course cure rates” value is 80–95%.

B1: glCK (Giardia lamblia ATCC 50803) (protein)
chain: MSAGKTVVIALGGNAMLQAKEKGDYDTQRKNVEIAASEIYKIHKAGYKVVLTSGNGPQVGAIKLQNQAAAGVSPEMPLHVCGAMSQGFIGYMMSQAMDNVFCANNEPANCVTCVTQTLVDPKDQAFTNPTKPVGRFYTEQEAKDLMAANPGKILREDAGRGWRVVVPSPRPLEIVEYGVIKTLIDNNVLVICTNGGGIPCKRENKVISGVDAVIDKDLATSLLAKTLNSDYLMILTDVLNACINYKKPDERKLEEIKLSEILALEKDGHFAAGSMGPKVRAAIEFTQATGKMSIITSLSTAVDALNGKCGTRIIKD
What is called Km is the concentration of substrate that gives half-maximal velocity. Consider B1, for which the Michaelis constant (Km) in series [6] is on record as 58.3 ± 2.4 µM.
